Test results reported in ChEMBL document CHEMBL5705890, “Antitumor activity of an allosteric inhibitor of centromere-associated protein-E” (Proc Natl Acad Sci U S A, 2010).

Experiments:
5637 = assay: Anticancer activity against human 5637 cells assessed as cell growth inhibition measured after 72 hrs by DAPI staining based analysis; type: functional
How it was run: (§1)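 Cells were seeded and, after 24 h, DNA content was read as T0. Cells were then exposed to varying drug concentrations for a further 72 h (T72). Fixed cells were DAPI-stained and DNA content measured by automated imaging. T72 values were normalized to T0. GI50 is the concentration giving 50% growth inhibition between T0 and Ymax, obtained by curve fitting.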

SAOS-2 = assay: Anticancer activity against human SAOS-2 cells assessed as cell doubling measured for 72 hrs by DAPI staining based analysis; type: functional
HCT-8 = assay: Anticancer activity against human HCT-8 cells assessed as cell doubling measured for 72 hrs by DAPI staining based analysis; type: functional
[1] = biological target: Centromere-associated protein E (Homo sapiens, UniProt Q02224); assay: Inhibition of microtubule-stimulated ATPase activity of C-terminal 6-his-tagged CENP-E (2 to 340 residues)(unknown origin) expressed in Escherichia coli BL21(DE3) in presence of ATP
Sequence of Centromere-associated protein E (Q02224 whole entry, the tested form may be a part): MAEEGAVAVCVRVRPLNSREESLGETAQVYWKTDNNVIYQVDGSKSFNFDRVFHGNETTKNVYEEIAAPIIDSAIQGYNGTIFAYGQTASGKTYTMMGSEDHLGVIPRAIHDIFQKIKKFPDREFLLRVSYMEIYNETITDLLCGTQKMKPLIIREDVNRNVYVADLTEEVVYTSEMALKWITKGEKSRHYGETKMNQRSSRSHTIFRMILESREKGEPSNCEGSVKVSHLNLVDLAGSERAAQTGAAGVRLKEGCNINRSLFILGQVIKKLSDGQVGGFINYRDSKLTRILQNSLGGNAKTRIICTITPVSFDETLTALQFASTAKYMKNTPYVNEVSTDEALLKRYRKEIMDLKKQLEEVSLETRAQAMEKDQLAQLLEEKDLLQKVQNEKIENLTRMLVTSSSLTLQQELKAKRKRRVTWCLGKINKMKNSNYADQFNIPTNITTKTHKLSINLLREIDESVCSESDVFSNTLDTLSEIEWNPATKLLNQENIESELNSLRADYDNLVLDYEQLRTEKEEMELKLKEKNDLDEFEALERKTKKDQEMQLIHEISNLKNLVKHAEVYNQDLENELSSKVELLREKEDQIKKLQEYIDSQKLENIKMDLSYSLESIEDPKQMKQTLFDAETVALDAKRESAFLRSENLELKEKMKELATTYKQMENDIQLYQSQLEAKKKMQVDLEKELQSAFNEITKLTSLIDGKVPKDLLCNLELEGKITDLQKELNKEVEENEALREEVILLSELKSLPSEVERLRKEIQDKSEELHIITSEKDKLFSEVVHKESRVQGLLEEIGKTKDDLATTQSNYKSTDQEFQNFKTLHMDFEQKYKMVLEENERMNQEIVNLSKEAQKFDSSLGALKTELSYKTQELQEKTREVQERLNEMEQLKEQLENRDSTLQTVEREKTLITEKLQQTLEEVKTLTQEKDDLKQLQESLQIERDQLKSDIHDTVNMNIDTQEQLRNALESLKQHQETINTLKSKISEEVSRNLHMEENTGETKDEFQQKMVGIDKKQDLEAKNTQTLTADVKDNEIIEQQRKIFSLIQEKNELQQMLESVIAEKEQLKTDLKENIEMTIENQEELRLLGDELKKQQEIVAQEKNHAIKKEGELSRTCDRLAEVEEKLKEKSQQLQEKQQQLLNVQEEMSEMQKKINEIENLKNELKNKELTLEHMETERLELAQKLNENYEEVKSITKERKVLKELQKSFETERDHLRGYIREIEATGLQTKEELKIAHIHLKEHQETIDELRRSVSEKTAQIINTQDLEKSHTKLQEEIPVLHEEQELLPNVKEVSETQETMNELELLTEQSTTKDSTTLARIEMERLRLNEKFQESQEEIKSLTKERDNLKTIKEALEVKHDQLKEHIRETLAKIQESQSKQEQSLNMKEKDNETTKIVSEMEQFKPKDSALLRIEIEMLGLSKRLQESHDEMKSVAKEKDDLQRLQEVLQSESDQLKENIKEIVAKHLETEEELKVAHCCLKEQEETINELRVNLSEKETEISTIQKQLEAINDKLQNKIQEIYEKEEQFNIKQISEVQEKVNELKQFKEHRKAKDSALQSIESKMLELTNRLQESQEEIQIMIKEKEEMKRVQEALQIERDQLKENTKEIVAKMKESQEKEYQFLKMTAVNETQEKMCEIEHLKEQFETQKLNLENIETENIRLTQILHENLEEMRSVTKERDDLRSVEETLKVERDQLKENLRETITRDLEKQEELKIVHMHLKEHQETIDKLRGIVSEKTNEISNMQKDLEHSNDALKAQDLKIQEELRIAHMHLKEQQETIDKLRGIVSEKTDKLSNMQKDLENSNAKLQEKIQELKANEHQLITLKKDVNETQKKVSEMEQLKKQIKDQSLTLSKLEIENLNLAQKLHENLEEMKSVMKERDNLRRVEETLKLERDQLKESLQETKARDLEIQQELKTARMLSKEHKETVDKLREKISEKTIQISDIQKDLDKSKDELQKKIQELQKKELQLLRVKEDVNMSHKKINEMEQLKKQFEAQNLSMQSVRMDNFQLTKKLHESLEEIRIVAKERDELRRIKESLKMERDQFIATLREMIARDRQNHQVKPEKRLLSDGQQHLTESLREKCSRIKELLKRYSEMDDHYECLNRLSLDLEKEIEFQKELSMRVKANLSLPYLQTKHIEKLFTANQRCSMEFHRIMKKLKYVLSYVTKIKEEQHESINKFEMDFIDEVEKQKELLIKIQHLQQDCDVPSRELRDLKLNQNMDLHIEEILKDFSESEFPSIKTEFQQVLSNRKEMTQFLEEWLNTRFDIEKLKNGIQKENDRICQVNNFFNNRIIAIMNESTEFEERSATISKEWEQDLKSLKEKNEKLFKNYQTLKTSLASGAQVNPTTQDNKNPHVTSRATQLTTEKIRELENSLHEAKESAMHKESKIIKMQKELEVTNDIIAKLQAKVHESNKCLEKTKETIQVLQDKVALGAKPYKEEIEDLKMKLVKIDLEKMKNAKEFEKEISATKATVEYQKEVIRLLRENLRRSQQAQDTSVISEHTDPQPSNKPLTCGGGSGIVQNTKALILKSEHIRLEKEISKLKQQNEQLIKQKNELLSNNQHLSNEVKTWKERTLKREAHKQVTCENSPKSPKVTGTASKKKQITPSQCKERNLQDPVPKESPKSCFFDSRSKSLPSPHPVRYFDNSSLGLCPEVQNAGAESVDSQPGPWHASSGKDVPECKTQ
How it was run: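 Steady-state ATPase of CENP-E motor domain, residues 2–340 with C-terminal 6-His tag, expressed in E. coli BL21(DE3). Run at 1 nM enzyme, 500 μM ATP and 5 μM paclitaxel-stabilized microtubules in PEM25 (25 mM PIPES-K pH 6.8, 2 mM MgCl2, 1 mM EGTA) plus 10 μM paclitaxel. IC50 taken from concentration-response curves.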

SW-403 = assay: Anticancer activity against human SW403 cells assessed as cell doubling measured for 72 hrs by DAPI staining based analysis; type: functional
A2780 = assay: Anticancer activity against human A2780 cells assessed as cell doubling measured for 72 hrs by DAPI staining based analysis; type: functional
NCI-H82 = assay: Anticancer activity against human NCI-H82 cells assessed as cell growth inhibition measured after 72 hrs by DAPI staining based analysis; type: functional
HT-1376 = assay: Anticancer activity against human HT-1376 cells assessed as cell growth inhibition measured after 72 hrs by DAPI staining based analysis; type: functional
[2] = Anticancer activity against human A7 cells assessed as cell growth inhibition measured after 72 hrs by DAPI staining based analysis; type: functional; how it was run: as §1
[3] = Anticancer activity against human BM-1604 cells assessed as cell growth inhibition measured after 72 hrs by DAPI staining based analysis; type: functional
How it was run: (§2)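 Cells were seeded, and DNA content at 24 h after seeding (T0) was read by imaging of fixed, DAPI-stained cells. Cells were then exposed to a range of drug concentrations for a further 72 h (T72) and DNA content was read again. T72 values were normalized to T0, and GI50 was taken from curve fits as the concentration giving 50% growth inhibition relative to T0 and Ymax.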

WiDr = assay: Anticancer activity against human WiDr cells assessed as cell growth inhibition measured after 72 hrs by DAPI staining based analysis; type: functional
T47D = assay: Anticancer activity against human T47D cells assessed as cell growth inhibition measured after 72 hrs by DAPI staining based analysis; type: functional
JEG-3 = assay: Anticancer activity against human JEG-3 cells assessed as cell doubling measured for 72 hrs by DAPI staining based analysis; type: functional
NCI-H661 = assay: Anticancer activity against human NCI-H661 cells assessed as cell doubling measured for 72 hrs by DAPI staining based analysis; type: functional
SK-N-AS = assay: Anticancer activity against human SK-N-AS cells assessed as cell growth inhibition measured after 72 hrs by DAPI staining based analysis; type: functional
CAL-54 = assay: Anticancer activity against human CAL-54 cells assessed as cell growth inhibition measured after 72 hrs by DAPI staining based analysis; type: functional; how it was run: as §2
MDA-MB-453 = assay: Anticancer activity against human MDA-MB-453 cells assessed as cell growth inhibition measured after 72 hrs by DAPI staining based analysis; type: functional
SNU-449 = assay: Anticancer activity against human SNU-449 cells assessed as cell doubling measured for 72 hrs by DAPI staining based analysis; type: functional
SNB-19 [4] = assay: Anticancer activity against human SNB-19 cells assessed as cell growth inhibition measured after 72 hrs by DAPI staining based analysis; type: functional
OVCAR-5 = assay: Anticancer activity against human OVCAR-5 cells assessed as cell doubling measured for 72 hrs by DAPI staining based analysis; type: functional
T-24 = assay: Anticancer activity against human T24 cells assessed as cell doubling measured for 72 hrs by DAPI staining based analysis; type: functional
SJRH30 = assay: Anticancer activity against human SJRH30 cells assessed as cell growth inhibition measured after 72 hrs by DAPI staining based analysis; type: functional
SW1463 = assay: Anticancer activity against human SW1463 cells assessed as cell growth inhibition measured after 72 hrs by DAPI staining based analysis; type: functional
A673 = assay: Anticancer activity against human A673 cells assessed as cell doubling measured for 72 hrs by DAPI staining based analysis; type: functional
Raji = assay: Anticancer activity against human Raji cells assessed as cell doubling measured for 72 hrs by DAPI staining based analysis; type: functional
NCI-H460 = assay: Anticancer activity against human NCI-H460 cells assessed as cell doubling measured for 72 hrs by DAPI staining based analysis; type: functional
RKO = assay: Anticancer activity against human RKO cells assessed as cell growth inhibition measured after 72 hrs by DAPI staining based analysis; type: functional
Detroit 562 = assay: Anticancer activity against human Detroit 562 cells assessed as cell growth inhibition measured after 72 hrs by DAPI staining based analysis; type: functional
How it was run: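 Cells seeded, DAPI-stained DNA content of fixed cells read by imaging 24 h after seeding (T0), and again after a further 72 h exposure to a range of drug concentrations (T72). T72 values were normalized to T0. Curve fits gave the concentration producing 50% growth inhibition relative to T0 and Ymax (GI50).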

HepG2 = assay: Anticancer activity against human HepG2 cells assessed as cell doubling measured for 72 hrs by DAPI staining based analysis; type: functional
SNB-19 [5] = assay: Anticancer activity against human SNB-19 cells assessed as cell doubling measured for 72 hrs by DAPI staining based analysis; type: functional
CCF-STTG1 = assay: Anticancer activity against human CCF-STTG1 cells assessed as cell growth inhibition measured after 72 hrs by DAPI staining based analysis; type: functional; how it was run: as §2
LS-1034 = assay: Anticancer activity against human LS1034 cells assessed as cell growth inhibition measured after 72 hrs by DAPI staining based analysis; type: functional
[6] = Anticancer activity against human SKO-007 cells assessed as cell doubling measured for 72 hrs by DAPI staining based analysis; type: functional
HN5 = assay: Anticancer activity against human HN5 cells assessed as cell doubling measured for 72 hrs by DAPI staining based analysis; type: functional
Hep 3B2 = assay: Anticancer activity against human Hep3B cells assessed as cell growth inhibition measured after 72 hrs by DAPI staining based analysis; type: functional
SNU1 = assay: Anticancer activity against human SNU1 cells assessed as cell doubling measured for 72 hrs by DAPI staining based analysis; type: functional
UACC-257 = assay: Anticancer activity against human UACC-257 cells assessed as cell growth inhibition measured after 72 hrs by DAPI staining based analysis; type: functional
NCI-H508 = assay: Anticancer activity against human NCI-H508 cells assessed as cell doubling measured for 72 hrs by DAPI staining based analysis; type: functional

CC(C)Oc1ccc(C(=O)N[C@H](CNC(=O)CN(C)C)Cc2ccc(-c3cn4cccc([C@H](C)O)c4n3)cc2)cc1Cl [GSK-923295A]
GI50 5637: 23 nM
Activity (SAOS-2): 1.5
Activity (HCT-8): 4.26
IC50 [1]: 2.3 nM
Activity (SW-403): 1.12
Activity (A2780): 1.62
GI50 (NCI-H82): 18 nM
GI50 (HT-1376): 33 nM
GI50 [2]: 40 nM
GI50 [3]: 40 nM
GI50 (WiDr): 18 nM
GI50 (T47D): 29 nM
Activity (JEG-3): 2.9
Activity (NCI-H661): 1.56
GI50 (SK-N-AS): 38 nM
GI50 (CAL-54): 49 nM
GI50 (MDA-MB-453): 27 nM
Activity (SNU-449): 2.33
GI50 (SNB-19 [4]): 28 nM
Activity (OVCAR-5): 2.84
Activity (T-24): 1.57
GI50 (SJRH30): 26 nM
GI50 (SW1463): 31 nM
Activity (A673): 2
Activity (Raji): 3.26
Activity (NCI-H460): 3.86
GI50 (RKO): 53 nM
GI50 (Detroit 562): 35 nM
Activity (HepG2): 2.45
Activity (SNB-19 [5]): 2.56
GI50 (CCF-STTG1): 24 nM
GI50 (LS-1034): 97 nM
Activity [6]: 1.01
Activity (HN5): 3.38
GI50 (Hep 3B2): 164 nM
Activity (SNU1): 2.64
GI50 (UACC-257): 32 nM
Activity (NCI-H508): 3.01
